Data from ChEMBL document CHEMBL3808280, “GroEL/ES inhibitors as potential antibiotics” (Bioorg Med Chem Lett, 2016).
Converted amounts (≈) assume the structure as drawn. The source made the active and inactive calls. The rule behind the calls is not given here.

Key:
Enterococcus faecium = assay: Antibacterial activity against multidrug resistant Enterococcus faecium NCTC 7171 (ATCC 19434) assessed as reduction in bacterial growth incubated for 6 to 8 hrs; type: functional, organism-based
In short: (§1)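 Broth proliferation assay. S. aureus and MRSA grown in ATCC Medium 18, other pathogens in Brain Heart Infusion. Stagnant incubation at 37°C under breathable seal. OD600 read at mid-log (6-8 h) and corrected with bacteria-free baseline plates. EC50 by variable-slope nonlinear fit, at least triplicate.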

[1] = Therapeutic index, ratio of EC50 for human THLE3 cells to EC50 for Staphylococcus aureus subsp. aureus Seattle 1945 (ATCC 25923); type: cell-based; details: read-out: Ratio EC50
E. coli GroEL/ES [2] = target: T1, E. coli GroEL/ES (Escherichia coli, UniProt P0A6F5); assay: (§2) Inhibition of Escherichia coli GroEL/GroES using Escherichia coli GroEL expressed in Escherichia coli DH5alpha cells and Escherichia coli GroES expressed in Escherichia coli BL21(DE3) cells assessed as inhibition of denatured rhodanese refolding by measuring reduction in thiocyanate production incubated for 60 mins by micro plate reader analysis
T1 sequence (P0A6F5 whole entry, looked up): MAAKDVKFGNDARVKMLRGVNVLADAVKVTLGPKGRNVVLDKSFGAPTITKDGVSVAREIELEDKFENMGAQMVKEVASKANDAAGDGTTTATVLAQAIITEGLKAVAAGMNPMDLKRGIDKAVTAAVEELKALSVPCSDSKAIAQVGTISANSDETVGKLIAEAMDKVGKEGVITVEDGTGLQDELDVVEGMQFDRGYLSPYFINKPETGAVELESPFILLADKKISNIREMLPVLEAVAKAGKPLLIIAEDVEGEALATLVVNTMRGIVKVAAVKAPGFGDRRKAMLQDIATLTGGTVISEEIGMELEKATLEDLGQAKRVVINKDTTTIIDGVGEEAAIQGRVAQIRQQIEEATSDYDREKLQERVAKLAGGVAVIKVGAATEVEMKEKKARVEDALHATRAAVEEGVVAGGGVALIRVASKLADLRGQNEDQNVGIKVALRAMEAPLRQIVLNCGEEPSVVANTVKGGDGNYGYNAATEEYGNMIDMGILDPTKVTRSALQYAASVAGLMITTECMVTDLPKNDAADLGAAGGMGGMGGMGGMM
In short: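 Urea-denatured rhodanese bound to GroEL/GroES in folding buffer containing thiosulfate. After 60 min at 37°C, thiocyanate reaction (KCN, thiosulfate, phosphate) run, then formaldehyde quench and ferric nitrate added. Fe(SCN)3 read at 460 nm after 15 min RT, with protein-free baseline plates.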

[3] = Cytotoxicity against human THLE3 cells assessed as reduction in cell viability after 48 hrs by alamar blue assay; type: cell-based; details: THLE3, 48 h
Pseudomonas aeruginosa = assay: Antibacterial activity against multidrug resistant Pseudomonas aeruginosa NCTC 10332 (ATCC 10145) assessed as reduction in bacterial growth incubated for 6 to 8 hrs; type: functional, organism-based; in short: as §1
Escherichia coli [4] = assay: Antibacterial activity against Escherichia coli SM101 assessed as reduction in bacterial growth incubated for 12 hrs by UV-Vis spectrophotometric analysis; type: functional, organism-based; details: SM101, 12 h
Staphylococcus aureus [5] = assay: Antibacterial activity against methicillin resistant Staphylococcus aureus subsp. aureus HPV107 (ATCC BAA-44) assessed as reduction in bacterial growth incubated for 6 to 8 hrs; type: functional, organism-based; in short: as §1
Escherichia coli [6] = assay: Antibacterial activity against acrB-deficient Escherichia coli MC4100 assessed as reduction in bacterial growth incubated for 6 to 8 hrs; type: functional, organism-based
HSP60/HSP10 [7] = target: T2, HSP60/HSP10 (Homo sapiens, UniProt P10809); assay: Inhibition of human HSP60/HSP10 expressed in Escherichia coli Rosetta2(DE3) cells assessed as reduction in denatured pig heart MDH ATPase activity by malachite green dye based assay
T2 sequence (P10809 whole entry): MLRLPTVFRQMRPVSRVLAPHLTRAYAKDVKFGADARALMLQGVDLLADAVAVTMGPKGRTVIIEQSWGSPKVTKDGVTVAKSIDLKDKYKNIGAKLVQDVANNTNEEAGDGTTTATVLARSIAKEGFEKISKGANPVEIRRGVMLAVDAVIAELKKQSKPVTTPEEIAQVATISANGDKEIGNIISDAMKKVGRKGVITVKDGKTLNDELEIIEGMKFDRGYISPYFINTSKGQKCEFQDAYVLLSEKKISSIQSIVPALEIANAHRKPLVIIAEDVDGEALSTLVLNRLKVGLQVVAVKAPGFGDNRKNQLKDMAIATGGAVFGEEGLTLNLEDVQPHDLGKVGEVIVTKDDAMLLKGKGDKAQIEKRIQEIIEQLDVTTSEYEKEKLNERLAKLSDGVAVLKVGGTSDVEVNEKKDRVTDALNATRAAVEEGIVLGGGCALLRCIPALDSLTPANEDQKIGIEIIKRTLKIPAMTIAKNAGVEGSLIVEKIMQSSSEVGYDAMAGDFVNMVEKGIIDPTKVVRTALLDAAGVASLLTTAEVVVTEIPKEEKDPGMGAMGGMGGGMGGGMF
T2 sequence (P61604 whole entry, further chain): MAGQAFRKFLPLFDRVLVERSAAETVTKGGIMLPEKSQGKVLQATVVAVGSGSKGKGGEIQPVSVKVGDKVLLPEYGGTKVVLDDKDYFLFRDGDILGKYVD

[8] = Therapeutic index, ratio of EC50 for HEK293 cells to EC50 for Staphylococcus aureus subsp. aureus Seattle 1945 (ATCC 25923); type: cell-based; details: human, read-out: Ratio EC50
Staphylococcus aureus [9] = assay: Bactericidal activity against Staphylococcus aureus subsp. aureus Seattle 1945 (ATCC 25923) at 4 times MIC up to 24 hrs by agar dilution method; type: functional, organism-based
In short: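 Time-kill in ATCC Medium 18. […] Viable counts were taken at 0, 1, 2, 4, 6 and 24 h by dilution and plating on Medium 18 agar. Values are averages of triplicates.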

Acinetobacter baumannii = assay: Antibacterial activity against multidrug resistant Acinetobacter baumannii 2208 (ATCC 19606) assessed as reduction in bacterial growth incubated for 6 to 8 hrs; type: functional; in short: as §1
E. coli GroEL/ES [10] = target: T1, E. coli GroEL/ES; assay: as §2, with “pig heart MDH” for “rhodanese”, “NADH” for “thiocyanate”
In short: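 Denatured MDH (guanidine-HCl/DTT, 30 min RT) bound to GroEL with GroES in Tris pH 7.4, KCl, MgCl2, DTT buffer. 60 min at 37°C, EDTA quench to 100 mM. Refolded MDH activity read with mesoxalate/NADH at 340 nm. Log-averaged IC50 from replicates.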

E. coli GroEL/ES [11] = target: T1, E. coli GroEL/ES; assay: Inhibition of Escherichia coli GroEL/GroES using Escherichia coli GroEL expressed in Escherichia coli DH5alpha cells and Escherichia coli GroES expressed in Escherichia coli BL21(DE3) cells assessed as reduction in denatured pig heart MDH ATPase activity by malachite green dye based assay
Escherichia coli [12] = assay: Antibacterial activity against Escherichia coli DH5alpha assessed as reduction in bacterial growth incubated for 6 to 8 hrs; type: functional, organism-based; details: DH5[alpha]
[13] = test system: Klebsiella pneumoniae subsp. pneumoniae; assay: Antibacterial activity against multidrug resistant Klebsiella pneumoniae subsp. pneumoniae NCTC 9633 (ATCC 13883) assessed as reduction in bacterial growth incubated for 6 to 8 hrs; type: functional, organism-based; in short: as §1
Bacillus subtilis = assay: Antibacterial activity against Bacillus subtilis 168 assessed as reduction in bacterial growth incubated for 6 to 8 hrs; type: functional, organism-based; details: subsp. subtilis str. 168
E. coli GroEL/ES [14] = target: T1, E. coli GroEL/ES; assay: (§3) Inhibition of Escherichia coli GroEL/GroES using Escherichia coli GroEL expressed in Escherichia coli DH5alpha cells and Escherichia coli GroES expressed in Escherichia coli BL21(DE3) cells assessed as reduction in pig heart native refolded MDH-mediated NADH production by micro plate reader analysis
In short: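 Native MDH counter-screen. GroEL/ES-dMDH refolding run 60 min at 37°C, then EDTA-quenched without compound. IC50 averaged from at least triplicate.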

HSP60/HSP10 [15] = target: T2, HSP60/HSP10; assay: Inhibition of human HSP60/HSP10 expressed in Escherichia coli Rosetta2(DE3) cells assessed as inhibition of denatured pig heart MDH refolding by measuring reduction in NADH production incubated for 60 mins by micro plate reader analysis
In short: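 Pig heart MDH was denatured in guanidine-HCl (dMDH) and complexed with HSP60, then HSP10, in Tris pH 7.4/KCl/MgCl2/DTT buffer. EDTA quench (100 mM final); refolded MDH activity was followed with mesoxalate/NADH at 340 nm.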

Staphylococcus aureus [16] = assay: Antibacterial activity against Staphylococcus aureus subsp. aureus Seattle 1945 (ATCC 25923) assessed as inhibition of visual growth after 24 hrs; type: functional
In short: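 MIC assay in Tryptic Soy broth (ATCC Medium 18). An overnight culture was diluted 5-fold, grown 1 h at 37°C, then diluted to OD600 0.01 (~10⁷ CFU/ml). Compounds were added in DMSO at fixed final concentrations (e.g. vancomycin 1.2-2.2 µM).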

HEK293 = assay: Cytotoxicity against HEK293 cells assessed as reduction in cell viability after 48 hrs by alamar blue assay; type: cell-based; details: Homo sapiens, HEK293, 48 h
E. coli GroEL/ES [17] = target: T1, E. coli GroEL/ES; assay: as §3, with “in” for “in pig heart”, “rhodanese-mediated thiocyanate” for “MDH-mediated NADH”
Enterobacter cloacae = assay: Antibacterial activity against multidrug resistant Enterobacter cloacae subsp. cloacae CDC 442-68 (ATCC 13047) assessed as reduction in bacterial growth incubated for 6 to 8 hrs; type: functional, organism-based; in short: as §1
Staphylococcus aureus [18] = assay: Antibacterial activity against methicillin susceptible Staphylococcus aureus subsp. aureus Seattle 1945 (ATCC 25923) assessed as reduction in bacterial growth incubated for 6 to 8 hrs

Compound	EC50 (Enterococcus faecium)	selectivity ratio [1]	IC50 (E. coli GroEL/ES [2])	EC50 [3]	EC50 (Pseudomonas aeruginosa)	EC50 (Escherichia coli [4])	EC50 (Staphylococcus aureus [5])	EC50 (Escherichia coli [6])	IC50 (HSP60/HSP10 [7])	selectivity ratio [8]	Activity (Staphylococcus aureus [9])	EC50 (Acinetobacter baumannii)	IC50 (E. coli GroEL/ES [10])	EC50 (Escherichia coli [12])	EC50 [13]	EC50 (Bacillus subtilis)	IC50 (E. coli GroEL/ES [14])	MIC (Staphylococcus aureus [16])	EC50 (Enterobacter cloacae)	EC50 (Staphylococcus aureus [18])	also measured
O=C(Nc1ccc(Sc2nc3ccccc3s2)c(Cl)c1)c1cc(Br)cc(Br)c1O	0.15 µM	60	1.4 µM	12 µM	> 100 µM	0.33 µM	0.13 µM	2.3 µM	3.6 µM	390	Active	30 µM	1.4 µM	> 100 µM	> 100 µM	0.1 µM	7.1 µM	0.6 µM (≈ 0.342 µg/mL)	> 100 µM	0.2 µM	IC50 (E. coli GroEL/ES [11]): > 250 µM; IC50 (HSP60/HSP10 [15]): 5.5 µM; EC50 (HEK293): 78 µM; IC50 (E. coli GroEL/ES [17]): > 100 µM
CN[C@@H](CC(C)C)C(=O)N[C@H]1C(=O)N[C@@H](CC(N)=O)C(=O)N[C@H]2C(=O)N[C@H]3C(=O)N[C@H](C(=O)N[C@@H](C(=O)O)c4cc(O)cc(O)c4-c4cc3ccc4O)[C@H](O)c3ccc(c(Cl)c3)Oc3cc2cc(c3O[C@H]2O[C@@H](CO)[C@H](O)[C@@H](O)[C@@H]2O[C@@H]2C[C@@](C)(N)[C@@H](O)[C@@H](C)O2)Oc2ccc(cc2Cl)[C@H]1O	0.3 µM				74 µM		0.17 µM				Active	17 µM			> 100 µM			1.6 µM (≈ 2.32 µg/mL)	> 100 µM	0.2 µM	
Cn1c(=O)c(C(=O)Nc2ccncc2)c(O)c2ccccc21	> 100 µM	> 55	6.8 µM	> 100 µM	> 100 µM	3.3 µM	1.3 µM	21 µM	> 250 µM	> 55	Active	> 100 µM	5.7 µM	> 100 µM	> 100 µM	0.47 µM	> 62.5 µM	8 µM (≈ 2.36 µg/mL)	> 100 µM	1.8 µM	IC50 (HSP60/HSP10 [15]): > 100 µM; EC50 (HEK293): > 100 µM; IC50 (E. coli GroEL/ES [17]): > 100 µM
